In the library only some 3.5% were active in any assay of this set; here they are far more common.
MrgX1 antagonist – antagonists of human MrgX1 receptor, primary screen, HEK293 cells, Fluo-4 calcium flux | Mas-related G-protein coupled receptor member X1 (Homo sapiens), Q96LB2 | BAM8-22 antagonism; active compounds read low | B-score at 10 µM | hit rate 1.3% among 310,000;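 active = calcium-response B-score plate-corrected more than 3 library SD below zero, starting fluorescence within 5 deviations, no agonist response on first addition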;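 note: peak minus trough fluorescence over baseline after final BAM8-22 challenge near maximal dose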
Target sequence (Q96LB2 whole entry, looked up): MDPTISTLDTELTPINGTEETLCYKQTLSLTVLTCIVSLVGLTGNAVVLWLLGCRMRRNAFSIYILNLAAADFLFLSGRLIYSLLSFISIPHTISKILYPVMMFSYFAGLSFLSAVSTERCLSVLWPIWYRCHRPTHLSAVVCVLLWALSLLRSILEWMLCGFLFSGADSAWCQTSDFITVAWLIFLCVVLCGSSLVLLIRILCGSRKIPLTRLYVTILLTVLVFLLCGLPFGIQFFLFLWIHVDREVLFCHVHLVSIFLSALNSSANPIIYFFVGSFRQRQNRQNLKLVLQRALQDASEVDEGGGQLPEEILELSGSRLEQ
RGS4 pot – RGS4 potentiators or activators, primary screen, cell-based, HEK293 M3R inducible RGS4, calcium flux | carbachol calcium flux Fluo4; active compounds read low | hit rate 0.92% among 310,000 | B-score at 10 µM | AID 463111, 2010;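 active = B-score of the integrated calcium signal more than 4 SD below the library mean, with starting fluorescence not abnormally high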;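 note: negative B-score means reduced calcium response which marks RGS4 activation or potentiation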
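test system = HEK293 cells with stable M3R and inducible RGS4 | schedule = recording 10 s baseline at 1 Hz, 100 s post-agonist | technique = Fluo4-AM (2 µM) calcium-flux fluorescence, kinetic read | measure = Agonist-evoked peak-minus-minimum fluorescence over baseline, integrated ratio, B score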
MrgX1 ag – agonists of human MrgX1 receptor, primary screen, HEK293 cells, Fluo-4 calcium flux; Mas-related G-protein coupled receptor member X1 (Homo sapiens), Q96LB2; Fluo-4 calcium fluorescence, agonist mode; active compounds read high; B-score at 10 µM; hit rate 0.44% among 310,000; AID 588627, 2011;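 active = calcium response B-score plate-corrected fluorescence ratio at least 3 library SD, with starting fluorescence B-score inside 5 SD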
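Material – MrgX1-expressing HEK293 cells · Input – 15,000 cells seeded per well · Dosing – compound as first of three additions · Times – overnight seeding, then 1 h dark dye loading · Measured by – kinetic Fluo-4 NW fluorescence of intracellular calcium · Read-out – B-scored fluorescence response ratio · Benchmarks – positive and negative control wells on each plate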
MrgX1 allo act – positive allosteric modulators of MrgX1, primary screen, HEK293 cells, Fluo-4 calcium flux. Mas-related G-protein coupled receptor member X1 (Homo sapiens), Q96LB2. FDSS; active compounds read high. B-score at 10 µM. hit rate 0.63% among 310,000;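 active = plate-corrected calcium response at least 3 library SD above typical, normal starting fluorescence, not activating the receptor alone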;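 note: compound read alongside a low EC10 to EC30 dose of BAM8-22 agonist; peak minus trough fluorescence over baseline measured at the second addition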
RGS4 block – RGS4 inhibitors, primary screen, cell-based, HEK293 M3R inducible RGS4, calcium flux. Regulator of G-protein signaling 4 (Homo sapiens), P49798. Fluo-4 calcium flux; active compounds read high; triggered by carbachol at its EC20. B-score at 10 µM. hit rate 0.45% among 310,000;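 active = B-score, a plate-corrected calcium signal, over three deviations above library mean, with baseline fluorescence within five deviations of library mean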;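 note: RGS4 expression induced by doxycycline in cells with stable M3 receptor; B-score is computed from the integrated fluorescence ratio over baseline after carbachol; higher B-score means a larger calcium signal and so more RGS4 inhibition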
Target sequence (P49798 whole entry, looked up): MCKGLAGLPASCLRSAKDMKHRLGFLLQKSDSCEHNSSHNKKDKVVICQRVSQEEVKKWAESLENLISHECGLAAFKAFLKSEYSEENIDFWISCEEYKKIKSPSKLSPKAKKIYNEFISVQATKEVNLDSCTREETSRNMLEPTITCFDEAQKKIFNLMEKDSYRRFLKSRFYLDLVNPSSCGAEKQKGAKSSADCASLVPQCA
RGS4 act valid – reduced carbachol calcium response, RGS4-induced M3R cells, confirmation, RGS4 activator project, cell-based, HEK293 M3R/RGS4 inducible, calcium flux, duplicate | shares compounds with RGS4 pot | carbachol calcium flux Fluo4 | inhibition, % at 10 µM | hit rate 89% among 1,100 | AID 602282, 2012;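 active = inhibition above 3 SD of the buffer control wells, cut at about 41% in these data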;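 note: signal is the integrated peak-minus-minimum Fluo4 fluorescence over baseline ratio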
RGS4 act ctr – RGS4 activator counter-screen hit in non-induced cells; hit rate 82% among 1,100; AID 602283; shares compounds with RGS4 pot; inhibition, % at 10 µM; HEK293 M3R non-induced RGS4, Fluo4 calcium flux; after carbachol challenge at its EC90;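 active = inhibition exceeding 3 SD of buffer-only control wells, cut at about 26% in these data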;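 note: percent drop in integrated peak-minus-baseline over baseline Fluo4 ratio after carbachol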
Active calls of the source: *; i = inactive; . = not tested or not shown.

SMILES	MrgX1 antagonist	RGS4 pot	MrgX1 ag	MrgX1 allo act	RGS4 block	RGS4 act valid	RGS4 act ctr
O=S(=O)(Nc1nc2ccccc2[nH]1)c1ccc(Cl)cc1	i	-9.4*	i	i	i	92*	90*
COC(=O)c1cc(NC(=O)CSc2nnc(N)s2)ccc1Cl	i	-14*	i	i	i	0	0
COc1ccc(OC)c2sc(N(CCCN(C)C)C(=O)CCS(=O)(=O)c3ccccc3)nc12	-7.6*	-13*	i	i	i	84*	58*
Cc1ccccc1-n1nnnc1SCC(=O)NCC1CCCO1 (stereo not given)	i	i	i	i	i	.	.
CC(NC(=O)c1ccnn1C)C1CCCO1 (stereo not given)	i	i	i	i	i	.	.
Cc1nn(-c2ccccc2)c(Cl)c1/C=N/Nc1nncc(=O)[nH]1	i	i	i	i	i	.	.
Cc1nc(N2CCOCC2)nc(OCCN(C)C)c1[N+](=O)[O-]	i	i	i	i	i	.	.
CC(C)C(=O)Nc1cccc(C(=O)NCc2ccc3c(c2)OCO3)c1	i	i	i	i	i	.	.
Cc1n[nH]c(C)c1S(=O)(=O)N1CCN(c2ccccn2)CC1	i	i	i	i	i	.	.
O=C(O)c1ccc2nc3c(nc2c1)-c1ccccc1C3=O	i	-11*	i	i	i	0	0
CCC(Sc1nc2ncccc2[nH]1)C(=O)NC1CCC(C)CC1 (stereo not given)	i	i	i	i	i	.	.
CC(=O)/C(C(=N)N1CCN(C(c2ccccc2)c2ccccc2)CC1)=C(\C)O	i	-9.2*	i	i	i	81*	84*
CC12CCC(C(=O)Nc3ccccc3)(C/C1=N\O)C2(C)C (stereo not given)	i	i	i	i	i	.	.
COc1ccccc1CNC(=O)c1cc(C)nn1-c1ccccc1	i	i	i	i	i	.	.
CCOC(=O)c1c(S(=O)(=O)NCC(=O)Nc2cc(C)ccc2OC)c(C)n(C)c1C	i	i	i	i	i	.	.
CCN(C(=O)COc1ncnc2scc(-c3ccc(F)cc3)c12)C1CCS(=O)(=O)C1 (stereo not given)	i	i	i	i	i	.	.
CCC(CC)C(=O)Nc1cccc(C(=O)N2CCOCC2)c1	i	-10*	i	i	i	0	0
O=C(Nc1nc(-c2cccc([N+](=O)[O-])c2)cs1)C(c1ccccc1)c1ccccc1	i	i	i	i	i	.	.
O=C(CN1C(=O)C2CCCCC2C1=O)Nc1cc(C(F)(F)F)ccc1N1CCCC1 (stereo not given)	i	i	i	i	i	.	.
O=C(c1ccc2c(c1)OCO2)C1CCCN(Cc2c(F)ccc(F)c2F)C1 (stereo not given)	i	-7.9*	i	i	i	92*	58*
CC(=O)Nc1c2c3c(cccc3n(C)c1=O)C(=O)c1ccccc1-2	i	-8.6*	i	i	i	53*	0
CC[N+](CC)(CC)C/C(N)=N/O	-6.1*	i	i	i	i	.	.
O=C(CSc1nc(-c2ccccc2Cl)ns1)c1ccc(Cl)cc1	i	-8.2*	i	i	i	77*	41*
O=C(Cn1c(=O)oc2ccccc21)N1CCCC1	i	i	i	i	i	.	.
COC(=O)c1ccc(C(=O)OC)c(NC(=O)COC(=O)CC2CC3CCC2C3)c1 (stereo not given)	i	-9.7*	i	i	i	90*	33*
SMILES	MrgX1 antagonist	RGS4 pot	MrgX1 ag	MrgX1 allo act	RGS4 block	RGS4 act valid	RGS4 act ctr
COc1ccc(C2c3ccc4ccccc4c3Oc3ncn(CCCN(C)C)c(=N)c32)cc1 (stereo not given)	i	-8.6*	i	i	i	40*	84*
O=C(NCc1ccccc1Cl)C1CCN(c2cnccn2)CC1	i	i	i	i	i	.	.
COc1ccc(-c2cc(-c3ccccc3)c(C#N)c(SCC(=O)O)n2)cc1	i	i	i	i	i	.	.
O=C(Nc1ccc(Cl)cc1)N(C1=NCCC1)c1ccc(OC(F)F)cc1	i	-10*	i	i	i	92*	92*
Cc1nc(-c2noc(-c3ccccc3Cl)n2)c(C(F)(F)F)o1	i	-8.6*	i	i	i	0	0
CCCN(CCC)CCCOC(=O)c1ccc(Cl)cc1Cl	i	-8.3*	i	i	i	70*	84*
COC(=O)c1sccc1NC(=O)c1cc(-c2cc(C)ccc2C)nc2ccccc12	i	i	i	i	i	.	.
CCOc1ccccc1NC(=O)CSc1nc2cc(O)ccc2c(=O)n1-c1ccc(OC)c(OC)c1	i	i	i	i	i	.	.
CCOC(=O)C1(CCOc2ccccc2)CCN(Cc2cccn2-c2ncccn2)CC1	i	-8.1*	i	i	i	54*	84*
CC(C)=CCC/C(C)=C/COc1ccc2ccc(=O)oc2c1	i	i	i	i	i	.	.
Cc1cccnc1CN1CCN(Cc2nc(C(c3ccccc3)c3ccccc3)no2)CC1	i	-8.7*	i	i	i	93*	82*
CC(CN1CCCCC1)OC(=O)C(C)(c1ccccc1)c1ccccc1 (stereo not given)	i	-7.9*	i	i	i	90*	54*
CC(C)(C)c1[nH]nc2c1C(Cc1ccccc1)C(C#N)=C(N)O2 (stereo not given)	-5.1*	-9.3*	i	i	i	92*	84*
COc1ccc(Nc2cc3n(c(=O)n2)CCc2cc(OC)c(OC)cc2-3)cc1	i	i	i	i	i	.	.
CCNC(=S)NNC(=O)C(c1ccccc1)c1ccccc1	i	i	i	i	i	.	.
CC(C)c1ccc(NC(=O)CCNS(=O)(=O)c2cccc3nsnc23)cc1	i	-8*	i	i	i	0	0
COc1ccc(/C=C/c2c([N+](=O)[O-])c(=O)n(C)c(=O)n2C)c(OC)c1	i	i	i	i	i	.	.
